These results are taken from ChEMBL document CHEMBL1208663, “Synthesis of 2-substituted-N-[4-(1-methyl-4,5-diphenyl-1H-imidazole-2-yl)phenyl]acetamide derivatives and evaluation of their anticancer activity” (Eur J Med Chem, 2010).

The structures appear in SMILES notation. ≈ marks a conversion by molar mass, not a printed value. Some results are limits rather than exact numbers.

In test [1] the test system is MCF7. Nature of the test: Cytotoxicity against human MCF7 cells at 80 ug/ml after 24 hrs by MTT assay. In kind it is functional. In short, it runs like this: (§1)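 MCF-7 cells grown in DMEM with 1 mM pyruvate, 10 µg/mL insulin, 10% FBS and penicillin/streptomycin at 37 °C, 5% CO2. Exposed 24 h to 0.64–80 µg/mL (DMSO stocks diluted in medium). MTT added, A540 measured. Percent viability relative to untreated cells; IC50 derived. Three experiments with four wells per concentration.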
(Formazan colour is commonly taken as a measure of viable cells.)

Test [2] deals with HT-29. In words: Cytotoxicity against human HT-29 cells at 16 ug/ml after 24 hrs by MTT assay. In kind it is functional. In short, it runs like this: (§2)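 HT-29 cells grown in McCoy's 5A with 10% FBS and penicillin/streptomycin at 37 °C, 5% CO2. Treated 24 h with 0.64, 1.6, 6.4, 16, 32 or 80 µg/mL (DMSO stock diluted in medium). MTT added, absorbance read at 540 nm. Viability taken relative to untreated control (100%); IC50 calculated. Four wells per concentration, three repeat experiments.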

In test [3] the test system is MCF7. In words: Cytotoxicity against human MCF7 cells at 32 ug/ml after 24 hrs by MTT assay. In kind it is functional. The gist of the method: as §1
The test system of test [4] is MCF7. Nature of the test: Cytotoxicity against human MCF7 cells after 24 hrs by MTT assay. In kind it is functional, cell-based. The settings on record: MCF7, 24 h. The gist of the method: as §1
For test [5], the system named is HT-29. In words: Cytotoxicity against human HT-29 cells at 6.4 ug/ml after 24 hrs by MTT assay. In kind it is functional. The gist of the method: as §2
Test [6] has as its system MCF7. Nature of the test: Cytotoxicity against human MCF7 cells at 0.64 ug/ml after 24 hrs by MTT assay. In kind it is functional. The gist of the method:
as §1

Test [7] has as its system MCF7. In words: Cytotoxicity against human MCF7 cells at 1.6 ug/ml after 24 hrs by MTT assay. It is filed as functional. In short, it runs like this:
as §1

For test [8], the system named is HT-29. In words: Cytotoxicity against human HT-29 cells at 80 ug/ml after 24 hrs by MTT assay. In kind it is functional. The gist of the method: as §2
Test [9] relates to MCF7. In words: Cytotoxicity against human MCF7 cells at 16 ug/ml after 24 hrs by MTT assay. It is filed as functional. The gist of the method:
as §1

In test [10] the test system is HT-29. In words: Cytotoxicity against human HT-29 cells at 1.6 ug/ml after 24 hrs by MTT assay. In kind it is functional. The gist of the method:
as §2

Test [11] has as its system HT-29. In words: Cytotoxicity against human HT-29 cells at 32 ug/ml after 24 hrs by MTT assay. It is filed as functional. In short, it runs like this: as §2
For test [12], the system named is HT-29. In words: Cytotoxicity against human HT-29 cells at 0.64 ug/ml after 24 hrs by MTT assay. In kind it is functional. The gist of the method: as §2
For test [13], the system named is HT-29. In words: Cytotoxicity against human HT-29 cells after 24 hrs by MTT assay. In kind it is functional, cell-based. The settings on record: HT-29, 24 h. The gist of the method: as §2
In test [14] the test system is MCF7. Nature of the test: Cytotoxicity against human MCF7 cells at 6.4 ug/ml after 24 hrs by MTT assay. In kind it is functional. In short, it runs like this: as §1

As for `CN1CCN(CC(=O)Nc2ccc(-c3nc(-c4ccccc4)c(-c4ccccc4)n3C)cc2)CC1`, the Activity in test [1] is listed as 50.3%; in test [2], 33.7%; in test [3] it was 46.2%; in test [5], 28.8%; in test [6], 1.1%; in test [7], 2.9%. The Activity in test [8] was determined as 53.1%; in [9], 30.1%; in [10] it was 27.4%; in test [11] it was 49.1%; in test [12] it was 18.8%; in test [14], 28.6%. Besides, the IC50 (as a rule, the point on the concentration scale where inhibition reaches its midpoint) worked out at 76.5 µg/mL (≈ 164 µM) in [4] and 35.5 µg/mL (≈ 76.2 µM) in test [13].

As to `CN(C)CCN1CCN(CC(=O)Nc2ccc(-c3nc(-c4ccccc4)c(-c4ccccc4)n3C)cc2)CC1`, the Activity in test [1] turned out to be 34.7%; in [2], 28.2%; in test [3], 25.8%; in [5], 12.2%; in test [6], 1.2%; in test [7], 1.9%. Besides, the Activity turned out to be 45.4% in [8]; 19.4% in test [9]; 8% in test [10]; 29.8% in test [11]; 3.1% in [12]; 11.1% in test [14]. Further, the half-maximal inhibitory concentration (IC50) in test [4] and in test [13] was more than 80 µg/mL in each case.

Regarding `Cn1c(-c2ccc(NC(=O)CN3CCN(Cc4ccc(Cl)cc4)CC3)cc2)nc(-c2ccccc2)c1-c1ccccc1`, the Activity is on record as 52.9% in test [1]; 52.9% in [2]; 52.8% in [3]; 41.5% in [5]; 4.8% in test [6]; 11.8% in test [7]. Also, the Activity is 60.7% in test [8]; 46.2% in test [9]; 16.4% in test [10]; 55.6% in test [11]; 11.3% in test [12]; 33.4% in test [14]. In addition, the results for the half-maximal inhibitory concentration (IC50) in [4] and in test [13] were 21 µg/mL (≈ 36.4 µM) and 12 µg/mL (≈ 20.8 µM), respectively.

As to `CCN1CCN(CC(=O)Nc2ccc(-c3nc(-c4ccccc4)c(-c4ccccc4)n3C)cc2)CC1`, the Activity in test [1] stood at 46.3%; in test [2] it was 28.4%; in test [3] it was 38.6%; in test [5], 17.2%; in [6] it was 4.7%; in [7], 14.6%. Further, the Activity in test [8] is 51.2%; in test [9], 32.8%; in test [10] it was 13.9%; in [11], 38.8%; in test [12] it was 7.4%; in test [14] it was 16.4%. The half-maximal inhibitory concentration (IC50) in test [4] was more than 80 µg/mL; in test [13] it was 75 µg/mL (≈ 156 µM).

On to `Cn1c(-c2ccc(NC(=O)CN3CCN(c4ccccc4)CC3)cc2)nc(-c2ccccc2)c1-c1ccccc1`, for which the Activity in test [1] worked out at 72.5%; in test [2], 55.4%; in test [3], 63.6%; in test [5], 46.5%; in test [6], 12.1%; in test [7], 21.3%. Also, the Activity in test [8] turned out to be 63.7%; in test [9], 59.6%; in [10], 26%; in test [11] it was 60.5%; in test [12] it was 17.3%; in [14], 37.7%. The IC50 amounted to 10.7 µg/mL (≈ 20.3 µM) in test [4] and 8.6 µg/mL (≈ 16.3 µM) in test [13].

Regarding `Cn1c(-c2ccc(NC(=O)CSc3nc4ccccc4s3)cc2)nc(-c2ccccc2)c1-c1ccccc1`, the Activity in test [1] worked out at 76.6%; in [2], 47.2%; in [3], 59%; in [5], 36.8%; in test [6], 0.9%; in [7], 2.1%. In addition, the Activity in test [8] is reported as 82.7%; in [9] it was 50.3%; in test [10], 15.3%; in test [11], 66%; in test [12], 9.8%; in test [14] it was 27%. The IC50 was found to be 15.8 µg/mL (≈ 29.7 µM) in test [4] and 18 µg/mL (≈ 33.8 µM) in test [13].

Turning to `Cn1c(-c2ccc(NC(=O)CN3CCN(Cc4ccccc4)CC3)cc2)nc(-c2ccccc2)c1-c1ccccc1`, the Activity in test [1] stood at 49.5%; in test [2] it was 37%; in test [3], 33.6%; in test [5] it was 26.8%; in test [6], 7.2%; in [7], 13.3%. Besides, the Activity in test [8] was determined as 54.5%; in test [9] it was 28.3%; in [10] it was 26%; in test [11] it was 40%; in test [12], 15.5%; in test [14], 23.8%. Further, the IC50 was more than 80 µg/mL in test [4] and 65.5 µg/mL (≈ 121 µM) in [13].

`Cn1c(-c2ccc(NC(=O)CCl)cc2)nc(-c2ccccc2)c1-c1ccccc1`: the Activity amounted to 70% in test [1]; 23.7% in [2]; 42.8% in test [3]; 15.1% in test [5]; 3.4% in test [6]; 4.3% in test [7]. Besides, the Activity in [8] is given as 76.1%; in [9], 15.2%; in [10] it was 14.4%; in test [11], 53.2%; in [12] it was 7.2%; in test [14], 14.2%. Also, the IC50 in test [4] was 42.6 µg/mL (≈ 106 µM); in [13] it was 28.7 µg/mL (≈ 71.4 µM).

In the case of `Cn1c(-c2ccc(NC(=O)CSC3=NCCS3)cc2)nc(-c2ccccc2)c1-c1ccccc1`, the Activity in test [1] amounted to 70%; in test [2], 43.3%; in test [3], 52.5%; in test [5] it was 31%; in test [6], 10.3%; in [7], 16.2%. Also, the Activity was found to be 75.2% in test [8]; 41.8% in test [9]; 30.4% in test [10]; 59.4% in test [11]; 16.8% in test [12]; 18.6% in [14]. Also, the results for the IC50 in test [4] and in test [13] were 26.7 µg/mL (≈ 55.1 µM) and 21 µg/mL (≈ 43.3 µM), respectively.

Turning to `Cn1ccnc1SCC(=O)Nc1ccc(-c2nc(-c3ccccc3)c(-c3ccccc3)n2C)cc1`, the Activity stood at 64% in test [1]; 36.5% in test [2]; 43.4% in test [3]; 30.7% in test [5]; 10.3% in test [6]; 17.5% in test [7]. Further, the Activity in test [8] was 69.4%; in [9], 32.4%; in test [10], 23.8%; in test [11], 41.1%; in [12], 13.6%; in test [14], 27.2%. Besides, the IC50 in [4] worked out at 46.5 µg/mL (≈ 97 µM); in test [13], 47.5 µg/mL (≈ 99 µM).
